Only some compounds are listed: those with a hit (about 3.1% of all), similar ones and a draw of the others.
LEDGF integ inh: blocks HIV-1 LEDGF/p75-dependent DNA integration. inhibition, % at 3.7 µM. AID 743269. hit rate 0.64% among 370,000. TR-FRET IN-LEDGF/p75 DNA integration, Eu/Cy5;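 active means inhibition above the screen-wide mean plus 3 SD, cut at about 13% in these data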;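 further: signal is the Cy5 over europium emission ratio at 671 and 618 nm; 0% = plate median of compound wells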
MBD2 DNA inh: MBD2-methylated oligo binding inhibition | TR-FRET, MBD2 binding to methylated oligonucleotide | inhibition, % at 4.4 µM | hit rate 0.31% among 370,000; in the data active means inhibition above about 13%
UHRF1 binding: blocks human UHRF1 binding to methylated DNA; UHRF1 binding to methylated oligo, TR-FRET; inhibition, % at 4.4 µM; Q96T88; hit rate 0.75% among 370,000; in the data active means inhibition above about 21%;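 further: UHRF1 SRA domain binding a hemimethylated CpG hairpin DNA probe; 0% = median of test compound wells and 100% = reference inhibitor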
CSN inh: CSN deneddylation inhibition | Q92905 | Purified CSN, SCF-Nedd8-OG deneddylation, fluorescence polarization | inhibition, % at 12.5 µM | hit rate 0.38% among 360,000 | AID 651999;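 active means pattern-corrected inhibition above about 35%, with an unprinted fluorescence ratio check between 0.5 and 1.5, limit read from the data, passing the limit was not always enough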;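 further: 0% = enzyme with substrate and 100% = substrate without enzyme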
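Test system: purified human Csn5 enzyme expressed in HEK293T cells. Amount: 0.24 nM enzyme. Reagent: SCFSkp2-Nedd8OG substrate at 10 nM final. Schedule: 90 min incubation of compound, enzyme and substrate at room temperature. Detection: fluorescence polarization. Read-out: % inhibition of substrate cleavage by Csn5.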
ATG4B inh: inhibitors of human ATG4B cysteine protease; Q9Y4P1; ATG4B cleavage of LC3-PLA2, NBD-HPC fluorescence, 1 h; inhibition, % at 8.33 µM; hit rate 0.51% among 340,000; AID 504462; in the data active means inhibition above about 40%
Target sequence (Q9Y4P1 whole entry, looked up): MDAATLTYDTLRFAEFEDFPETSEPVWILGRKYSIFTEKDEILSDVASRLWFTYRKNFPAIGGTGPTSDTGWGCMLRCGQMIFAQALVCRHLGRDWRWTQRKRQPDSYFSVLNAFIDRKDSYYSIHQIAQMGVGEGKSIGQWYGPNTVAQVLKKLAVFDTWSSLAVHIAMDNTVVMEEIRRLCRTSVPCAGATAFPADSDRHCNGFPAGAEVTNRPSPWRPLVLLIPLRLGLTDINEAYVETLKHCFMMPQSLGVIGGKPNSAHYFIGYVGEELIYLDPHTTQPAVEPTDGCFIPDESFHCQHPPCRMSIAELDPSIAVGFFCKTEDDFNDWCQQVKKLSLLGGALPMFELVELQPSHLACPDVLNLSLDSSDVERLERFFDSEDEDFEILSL
rCAG RNA binder: binds r(CAG) RNA repeats; r(CAG) RNA repeat, TO-PRO-1 dye displacement fluorescence; inhibition, % at 3 µM; hit rate 1.3% among 370,000; AID 651821;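 active means inhibition above the plate cutoff, the mean of all test compounds on that plate plus 3 SD, cut at about 35% in these data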;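 further: 0% = DMSO alone and 100% = 100 µM mitoxantrone as full dye displacement; higher means more dye released from RNA so lower well fluorescence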
ATG4B conf: confirmation of human ATG4B inhibitors. hit rate 92% among 320. shares compounds with ATG4B inh. ATG4B protease fluorescent substrate cleavage assay. inhibition, % at 8.33 µM; in the data active means inhibition above about 39%
PLA2 ctr: counter-screen for ATG4B inhibitors: human phospholipase A2. hit rate 66% among 1,600. inhibition, % at 8.33 µM. shares compounds with ATG4B inh. purified PLA2, NBD-C6-HPC fluorescence, 45 min; in the data active means inhibition above about 50%
Target sequence (P04054 whole entry, looked up): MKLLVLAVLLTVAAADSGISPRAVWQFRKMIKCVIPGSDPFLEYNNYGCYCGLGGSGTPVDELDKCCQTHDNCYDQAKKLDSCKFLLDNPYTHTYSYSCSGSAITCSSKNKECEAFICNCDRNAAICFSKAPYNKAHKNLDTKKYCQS
An asterisk follows results filed as active.

How did CC(C)(C)c1cc(=O)[nH]c(SCc2ccccc2Cl)n1 do in these assays?
LEDGF integ inh: 0; MBD2 DNA inh: 1; UHRF1 binding: -1; CSN inh: -2; ATG4B inh: 50*; rCAG RNA binder: 6; PLA2 ctr: 52*

Results for CCOc1ccc(C(=O)Nc2ccccc2-c2ccccc2)cc1Cl ?
LEDGF integ inh: 1; MBD2 DNA inh: -5; UHRF1 binding: -3; CSN inh: 2; ATG4B inh: 45*; rCAG RNA binder: 0; PLA2 ctr: 48

How did c1ccc2cc(Cn3ccc4ccc(-c5ccc6cc[nH]c6c5)cc43)ccc2c1 do in these assays?
LEDGF integ inh: 2; MBD2 DNA inh: -3; UHRF1 binding: -4; rCAG RNA binder: 30

What do the screens show for `Cc1cccc(NC(=S)NC2CCSc3ccccc32)c1` (stereo unspecified)?
LEDGF integ inh: -10; MBD2 DNA inh: -6; UHRF1 binding: -2; CSN inh: 0; ATG4B inh: 42*; rCAG RNA binder: 3; PLA2 ctr: 54*

What do the screens show for `Cc1ccc(C)c(C(C)NC(=S)NCc2ccc(F)cc2)c1` (stereo unspecified)?
LEDGF integ inh: 0; MBD2 DNA inh: 6; UHRF1 binding: 17; CSN inh: 5; ATG4B inh: 49*; rCAG RNA binder: -3; PLA2 ctr: 50*

What do the screens show for `CC1CCc2sc(C(=O)N3CCC(C(N)=O)CC3)cc2C1` (stereo unspecified)?
LEDGF integ inh: -2; MBD2 DNA inh: 2; UHRF1 binding: 0; CSN inh: 1; ATG4B inh: 43*; rCAG RNA binder: 4; ATG4B conf: 66*; PLA2 ctr: 33

How did CC1(C(=O)NS(=O)(=O)c2ccccc2)CCN1C(=O)Cc1cccc2ccccc12 (stereo unspecified) do in these assays?
LEDGF integ inh: 4; MBD2 DNA inh: 5; UHRF1 binding: -1; CSN inh: -4; rCAG RNA binder: 11

Results for CO[C@@]1(NC(=O)CSCC#N)C(=O)N2C(C(=O)O)=C(CSc3nnnn3C)CS[C@@H]21 ?
LEDGF integ inh: 10; MBD2 DNA inh: -4; UHRF1 binding: 44*; CSN inh: 15; ATG4B inh: -2; rCAG RNA binder: 52*

What do the screens show for `CCc1ccccc1NC(=S)NCCSc1ccc(Cl)cc1`?
LEDGF integ inh: -2; MBD2 DNA inh: 2; UHRF1 binding: 2; CSN inh: -1; ATG4B inh: 66*; rCAG RNA binder: -1; PLA2 ctr: 80*

How did CC(=O)c1ccc(N2CCN(C(=O)CCCn3c(=S)[nH]c4cc5c(cc4c3=O)OCO5)CC2)cc1 do in these assays?
LEDGF integ inh: 5; MBD2 DNA inh: 0; UHRF1 binding: 1; CSN inh: 5; ATG4B inh: 45*; rCAG RNA binder: 1; PLA2 ctr: 61*

What do the screens show for `C=CC#CC[N+]1(CC#Cc2ccccc2)CCOCC1`?
LEDGF integ inh: -5; MBD2 DNA inh: 20*; UHRF1 binding: 18; CSN inh: 166*; ATG4B inh: 70*; rCAG RNA binder: 20; ATG4B conf: 46*; PLA2 ctr: -3

What do the screens show for `N#Cc1ccc(Cn2ccc3ccc(-c4ccc5ccn(C(=O)C6CCC6)c5c4)cc32)cc1`?
LEDGF integ inh: -2; MBD2 DNA inh: -3; UHRF1 binding: -1; rCAG RNA binder: 17

How did Cc1ccc(COC(=O)c2cccc(S(=O)(=O)N3CCCCCC3)c2)cc1 do in these assays?
LEDGF integ inh: 3; MBD2 DNA inh: 8; UHRF1 binding: 25*; CSN inh: -7; ATG4B inh: -10; rCAG RNA binder: 5

What do the screens show for `O=C1NC(=Nc2ccccc2)S/C1=C\c1cccn1-c1ccccc1`?
LEDGF integ inh: 0; MBD2 DNA inh: -3; UHRF1 binding: -2; CSN inh: 3; ATG4B inh: 68*; rCAG RNA binder: 13; PLA2 ctr: 59*

How did CC1=Nc2ccccc2/C1=C/c1sc(=S)n(-c2cccc(C(=O)O)c2)c1O do in these assays?
LEDGF integ inh: 0; MBD2 DNA inh: -1; UHRF1 binding: -4; CSN inh: 117; ATG4B inh: 60*; rCAG RNA binder: 72*; PLA2 ctr: 85*

What do the screens show for `CC(C)(C)c1ccc(C(=O)Nc2cc(Cl)c(Cl)cc2C(=O)O)cc1`?
LEDGF integ inh: 4; MBD2 DNA inh: 0; UHRF1 binding: 1

What do the screens show for `COC(=O)[C@]12C[C@H](CC(=O)NCCc3ccccc3OC)C(=O)N(Cc3cccc4ccccc34)C1=C[C@H](C(C)(C)C)O[C@@H]2C`?
LEDGF integ inh: 5; MBD2 DNA inh: 2; UHRF1 binding: -4; rCAG RNA binder: 7

How did Cc1sc2nc(C3CC3)nc(SCC(=O)N3CCCc4ccccc43)c2c1C do in these assays?
LEDGF integ inh: 0; MBD2 DNA inh: 4; UHRF1 binding: 8; rCAG RNA binder: 4

Results for Cc1nc2[nH]c(=S)[nH]c(=O)c2nc1C ?
LEDGF integ inh: 3; MBD2 DNA inh: -1; UHRF1 binding: 2; CSN inh: -1; ATG4B inh: -1; rCAG RNA binder: 4

How did O=C(NCCCc1ccccc1)OC1CCC12CCC(c1ccccc1)CC2 (stereo unspecified) do in these assays?
LEDGF integ inh: -1; MBD2 DNA inh: 0; UHRF1 binding: 3; rCAG RNA binder: 6

How did O=C(c1ccc(Cl)c(S(=O)(=O)Nc2ccccc2C(=O)N2CCc3ccccc3C2)c1)N1CCc2ccccc2C1 do in these assays?
LEDGF integ inh: 2; MBD2 DNA inh: 6; UHRF1 binding: -6; CSN inh: 0; ATG4B inh: 48*; rCAG RNA binder: 32; ATG4B conf: 62*; PLA2 ctr: 38

How did Cc1ccc(C(=O)Nc2ncc(Cc3ccccc3)s2)o1 do in these assays?
LEDGF integ inh: -2; MBD2 DNA inh: 6; UHRF1 binding: 4; CSN inh: 4; ATG4B inh: 43*; rCAG RNA binder: 8; PLA2 ctr: 64*

What do the screens show for `COc1ccccc1-n1c(SCC(=O)NC(C)(C)C)nc(O)cc1=O`?
LEDGF integ inh: -1; MBD2 DNA inh: 0; UHRF1 binding: -4; CSN inh: -1; ATG4B inh: -7; rCAG RNA binder: 11

Results for Cc1c(C(=O)Nc2ccc(-c3nnc4n3CCCCC4)cc2)oc2c1ccc1ccccc12 ?
LEDGF integ inh: 1; MBD2 DNA inh: 1; UHRF1 binding: 0; CSN inh: -5; ATG4B inh: 45*; rCAG RNA binder: 11; PLA2 ctr: 60*

How did COc1ccc2nc(-c3ccccc3)[nH]c2c1 do in these assays?
LEDGF integ inh: 2; MBD2 DNA inh: 1; UHRF1 binding: 0; CSN inh: -3; ATG4B inh: -4; rCAG RNA binder: 1

How did COc1ccc(OC)c(-c2cc(C(=O)N3CCc4ccccc4C3)no2)c1 do in these assays?
LEDGF integ inh: 0; MBD2 DNA inh: 1; UHRF1 binding: 1; CSN inh: 1; ATG4B inh: 49*; rCAG RNA binder: 4; PLA2 ctr: 56*
